Assay outcomes: PubChem BioAssay, several laboratories
ABCG2 block: blocks JC-1 efflux by human ABCG2 transporter | Q9UNQ0 | IgMXP3 cells, flow cytometry | inhibition, % at 6.6 µM | 190,000 compounds, 0.1% hits | AID 1325;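 active means inhibition above 80%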;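 further: 0% = DMSO and 100% = nicardipine control wells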
Target sequence (Q9UNQ0 whole entry, looked up): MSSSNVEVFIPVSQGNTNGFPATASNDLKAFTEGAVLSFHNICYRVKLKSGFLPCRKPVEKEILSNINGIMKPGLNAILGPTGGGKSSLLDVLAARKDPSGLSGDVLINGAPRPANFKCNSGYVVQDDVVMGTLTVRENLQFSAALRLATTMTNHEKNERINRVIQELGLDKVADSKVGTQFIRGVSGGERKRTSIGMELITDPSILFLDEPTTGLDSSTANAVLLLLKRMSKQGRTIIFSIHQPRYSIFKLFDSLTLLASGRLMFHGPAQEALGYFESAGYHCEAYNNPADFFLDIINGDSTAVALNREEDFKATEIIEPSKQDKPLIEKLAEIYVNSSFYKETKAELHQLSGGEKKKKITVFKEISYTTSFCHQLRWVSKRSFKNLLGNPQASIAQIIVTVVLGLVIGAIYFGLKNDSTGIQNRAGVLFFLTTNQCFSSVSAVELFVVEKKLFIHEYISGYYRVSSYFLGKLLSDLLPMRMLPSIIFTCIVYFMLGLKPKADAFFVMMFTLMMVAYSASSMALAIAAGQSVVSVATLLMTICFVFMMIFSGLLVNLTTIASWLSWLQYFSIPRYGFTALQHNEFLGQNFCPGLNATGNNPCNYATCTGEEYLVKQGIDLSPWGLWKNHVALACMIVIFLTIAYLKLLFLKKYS
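Test system: IgMXP3 (ABCG2) plus far-red-tagged CCRF-Adr (ABCB1) cells. Reagent: JC-1 dye as substrate. Timing: 10 min exposure at 25 °C with rotation, no wash. Measured by: flow cytometric JC-1 green MFI at 530 nm. Read-out: percent efflux inhibition, scaled nicardipine 100% to DMSO 0%. Control set: nicardipine and DMSO wells.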
ROMK mod: human ROMK K+ channel modulation, primary screen. P48048. Tet-inducible ROMK, thallium flux fluorescence; actives lie on both sides. B-score at 10 µM. 130,000 compounds, 2% hits. AID 1918;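 active means signal ratio slope over the read window, or its plate-corrected B-score, at least 3 SD from the plate mean, either direction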;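 further: B-score of the F/F0 ratio slope over 7 to 12 s after thallium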
Calb biofilm kill: mixture kills Candida albicans biofilm cells. C. albicans biofilm persisters + clotrimazole, fluorescence viability; primary screen in compound mixtures of four per well. inhibition, % at 7.6 µM. 120,000 compounds, 0.02% hits;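 active means inhibition above 30.3% in the primary screen of four-compound pools, then above 30% when the compound was retested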;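 further: compounds exposed to preformed 24 h biofilms for 48 h; 0% = untreated biofilm control and 100% = clotrimazole plus chlorhexidine kill blank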
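Probe or stimulus – Clotrimazole 50 µg/mL co-treatment · System – C. albicans biofilms · Schedule – 24 h biofilm formation, then 48 h compound exposure, 37 °C · Evaluation – percent inhibition of biofilm viability · Technique – 2-h Alamar Blue fluorescence, 535/590 nm excitation/emission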
ABCB1 block: blocks JC-1 efflux by human ABCB1 transporter. inhibition, % at 6.6 µM. 190,000 compounds, 0.067% hits. P08183. CCRF-Adr cells, flow cytometry. AID 1326; in the data active means inhibition above about 40%;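 further: 0% = vehicle and 100% = reference inhibitor; higher value means more JC-1 retained so stronger ABCB1 efflux block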
TRPN1 ag: activates the zebrafish TRPN1 channel | activation, % at 3 µM | 220,000 compounds, 0.18% hits | AID 1424 | HEK293 zebrafish TRPN1-YFP, Fluo-8 calcium fluorescence; 100% = response to 87 µM carbachol;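 active means activation above its plate's cutoff, the mean activation of test wells on that plate plus 3 SD, cut at about 19% in these data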;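 further: 0% = DMSO alone and 100% = 87 µM carbachol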
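System: zebrafish TRPN1-YFP in HEK293 cells / Dosing: 3 µM single point / Timing: dye loading 1 h at 37 °C, then 30 min room temperature / Signal: Fluo-8 calcium fluorescence, excitation 470-495 nm, emission 515-575 nm / Read-out basis: percent activation from peak over basal fluorescence ratio, control-normalized / Control set: high carbachol 87 µM, low DMSO alone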
TRPML3 agonist: activates the human TRPML3 channel. Q8TDD5. HEK293 TRPML3-YFP, Fluo-8 calcium fluorescence; 100% = the carbachol control signal. activation, % at 3 µM. 220,000 compounds, 0.29% hits. AID 1448;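 active means activation above its plate's cutoff, the mean activation of the plate's test wells plus 3 SD, cut at about 12% in these data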;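 further: 0% = DMSO only wells and 100% = carbachol wells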
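Test system: TRPML3-YFP stable HEK293 cells. Doses: single point at 3 µM. Incubation: dye loading 1 h 37 °C then 30 min ambient, 125 s read. Signal: Fluo-8 calcium dye fluorescence, ex 470-495, em 515-575 nm. Measure: percent activation from peak-to-basal fluorescence ratio, scaled between DMSO and carbachol.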
* marks the source's active call; other numbers are inactive results; nt = no result given; + = active, no number. This is one part of a sample in which hits are shown more often than they occur.

SMILES | ABCG2 block | ROMK mod | Calb biofilm kill | ABCB1 block | TRPN1 ag | TRPML3 agonist
Cc1cccc(N2C(=O)c3cccc4c(N(C)CCO)ccc(c34)C2=O)c1 | 9.7 | nt | nt | 1.7 | 38.6* | 30.3*
Cc1c(CCOC(=O)c2cc([N+](=O)[O-])cc([N+](=O)[O-])c2)sc[n+]1CC(=O)c1ccccc1 | 5.0 | -0.538 | 14.4 | 1.0 | -0.8 | 0.7
COc1ccc(C(=O)O)cc1S(=O)(=O)NCCc1ccccn1 | nt | nt | -6.1 | nt | -0.3 | 0.4
O=C(Nc1ccc2c(c1)oc1ccc(S(=O)(=O)N3CCCC3)cc12)C1CC1 | 109.9* | nt | nt | -1.1 | 3.0 | 2.4
CC(C)Oc1cccc(C(=O)Nc2ccccc2N2CCOCC2)c1 | 7.4 | nt | nt | 0.8 | -0.2 | -1.9
CC(=O)c1c(N2CCCC2)[nH]c(-c2ccccc2)nc1=S | 2.4 | 4.85* | nt | 0.3 | -1.1 | 0.4
CSC(=S)N/N=C/c1ccccc1 | 0.3 | 6.17* | 7.2 | -0.2 | -0.1 | 0.8
O=C(NC1CCCCC1)C(c1ccccc1)N(Cc1ccc2c(c1)OCO2)C(=O)c1cnsn1 (centres undefined) | 1.6 | -2.35* | 0.0 | 1.2 | -1.6 | 0.2
CSC1=NC2(CC(c3ccccc3)Oc3cc(O)ccc32)CC(C)(C)N1 (centres undefined) | 0.3 | -3.98* | 9.2 | 0.5 | 3.8 | 0.8
Cc1c(NC(=O)Nc2ccc(Cl)cc2)c(=O)n(-c2ccccc2)n1C | 1.9 | nt | nt | 0.5 | 1.8 | 0.6
Nc1ccc2c3c(cccc13)CC2 | 2.2 | -1.98 | nt | 0.9 | 41.7* | 19.9*
CCOC(=O)Cc1csc(NC(=O)C(C)c2ccc([N+](=O)[O-])cc2)n1 (centres undefined) | 2.5 | 0.0162 | -3.5 | 0.7 | 21.6* | 15.6*
COc1ccc(OCc2n(CC(=O)OC3CC(C)CCC3C(C)C)c3ccccc3[n+]2C)cc1 (centres undefined) | nt | -0.459 | 23.5 | nt | -2.0 | -0.3
CCOC(=O)N1CCC(N2CCCC(CO)(Cc3cccc(Cl)c3)C2)CC1 (centres undefined) | 3.0 | -1.11 | 15.3 | 0.7 | 1.2 | 1.0
O=c1oc2cc(O)ccc2cc1-c1nc2c(s1)CCc1ccccc1-2 | + | nt | 4.4 | 138.4* | 25.1* | 7.6
O=S(=O)(NCc1ccco1)c1cnc(Cl)c(Br)c1 | 1.8 | 0.36 | 6.4 | 0.6 | -0.2 | 0.1
CCN(CC)c1ccc(/C=C(/C#N)C(=O)NCc2ccccc2)o1 | 12.4 | -0.93 | 14.4 | 2.1 | 9.1 | 13.7*
O=[N+]([O-])c1ccc(OCc2nnc(-c3ccccc3)o2)cc1 | 6.1 | 0.117 | 7.1 | 0.1 | -0.1 | 0.6
N=c1c2c(-c3ccccc3)c(-c3ccccc3)n(Cc3ccco3)c2ncn1Cc1ccccc1 | 7.0 | -4.84* | nt | 8.2 | -0.2 | 0.5
CCCN1C(=O)/C(=C/c2c(N3CCNC(=O)C3CC(=O)OCC)nc3c(C)cccn3c2=O)SC1=S (centres undefined) | nt | nt | 16.5 | nt | 28.3* | 11.6*
CCN(CC)C(=O)c1[nH]cnc1C(=O)N[C@@H](CC(C)C)C(=O)OCc1ccccc1 | 1.6 | nt | 19.3 | 1.5 | -1.3 | -1.1
CCN(CC)c1ccc(/C=C(/C#N)c2nc3ccc(C)cc3[nH]2)c(OC(C)C)c1 | 31.0 | nt | nt | 15.6 | 29.7* | 22.7*
O=C(Nc1cccnc1)c1cc(-c2ccccc2)on1 | 12.9 | 3.5* | 12.9 | 0.1 | 0.5 | 0.1
Cc1ccc(C)c(NC(=O)c2ccccc2NS(=O)(=O)c2cc([N+](=O)[O-])ccc2C)c1 | 24.5 | nt | 18.0 | 0.6 | 26.6* | 17.9*
O=C(/C=C/c1ccc(Br)cc1)c1ccc(NC(=O)c2ccco2)cc1 | 3.4 | nt | 19.3 | 0.1 | -1.1 | 0.7
SMILES | ABCG2 block | ROMK mod | Calb biofilm kill | ABCB1 block | TRPN1 ag | TRPML3 agonist
Cn1nnc2cc(C(=O)Nc3ccc4ccccc4c3)ccc21 | 4.5 | -0.265 | 19.6 | 0.2 | 1.9 | 1.1
Cc1cc(C(=O)N2CCCC(C(=O)c3cccc(C(F)(F)F)c3)C2)nc(C)n1 (centres undefined) | 0.9 | -0.0299 | 8.3 | 0.3 | 0.0 | 0.9
CCOC(=O)CC1C(=O)NCCN1c1nc2ccc(C)cn2c(=O)c1/C=C1\SC(=S)N(C(C)CC)C1=O (centres undefined) | nt | nt | 6.9 | nt | 20.3* | 2.3
COc1nc(-c2ccccc2)nc(C)c1CC(=O)O | 0.8 | -0.0737 | 15.3 | 0.4 | 1.8 | 1.0
NC(=O)COc1ccc(-c2noc(COc3ccccc3[N+](=O)[O-])n2)cc1 | 2.6 | 0.0648 | 2.8 | 0.2 | 3.1 | -0.1
CCOC(=O)CC1C(=O)NCCN1S(=O)(=O)c1ccc(Cl)c(Cl)c1 (centres undefined) | 0.6 | nt | nt | 0.2 | 0.8 | 0.1
COc1ccc(-c2nc3ccccc3c(C(=O)Nc3ccc(S(=O)(=O)Nc4cc(C)on4)cc3)c2C)cc1 | -8.9 | 4.15* | nt | -1.4 | -0.1 | 0.7
CCCCc1cc(O)c(CCCC)c(O)c1 | 3.0 | -0.647 | nt | 0.6 | 51.8* | 36.5*
COc1ccc(Oc2cccc(Cl)c2CNC(=O)CCC(=O)O)cc1 | nt | nt | 28.7 | nt | 1.0 | 0.5
COc1ccc(S(=O)(=O)N2CCN(Cc3c[nH]c4ccccc34)CC2)cc1 | 3.1 | nt | nt | 1.0 | 0.8 | 0.7
S=C(NCCCc1ccccc1)Nc1ccccc1Cl | -0.5 | -0.0595 | -13.6 | -0.4 | 145.0* | 1.8
CCCCN(CCCC)C(=S)NC(=O)c1ccccc1Cl | 2.9 | 2.75* | 12.7 | 0.8 | -1.7 | -0.4
O=C1NC[C@@H](Cc2cccc3ccccc23)N(CC2(c3ccccc3)CC2)C1=O | nt | nt | 2.6 | nt | nt | nt
O=C(Nc1nc(=O)c2ccccc2s1)c1ccccc1 | 2.1 | 2.96* | nt | 0.3 | 0.3 | 1.0
CC1=C(C)/C(=N\OS(=O)(=O)c2ccccc2)C=CC1=O | -0.7 | -4.31* | nt | -0.3 | 1.7 | 15.8*
O=C(CSCc1ccccc1)N1CCN(Cc2ccc3c(c2)OCO3)CC1 | 0.1 | -2.9* | 6.5 | -0.3 | 1.5 | 0.5
O=C(CSc1nnnn1-c1ccc2c(c1)OCCO2)N1CCN(C(=O)c2ccco2)CC1 | 2.0 | 0.518 | 30.0 | 0.5 | 0.2 | 0.2
CCOC(=O)/C(=C/c1ccc(N2CCC(c3ccccc3)=N2)cc1)C(C)=O | 30.0 | -3.38* | 14.5 | 10.7 | 1.5 | 1.5
COc1ccc(Br)cc1-c1nc(CCl)cs1 | 4.8 | -0.0802 | 0.4 | 0.2 | -1.7 | 0.0
COC1=C/C(=C/c2c(N)n3nc(-c4ccc(C)cc4)sc3nc2=O)C=CC1=O | 1.6 | -1.55 | 32.0 | 0.1 | -0.9 | 0.1
